Format in all cases: in vitro ADME
Data set [1] deals with T1, UGT1A9 (Homo sapiens, UniProt O60656).
T1 sequence (O60656 26-530): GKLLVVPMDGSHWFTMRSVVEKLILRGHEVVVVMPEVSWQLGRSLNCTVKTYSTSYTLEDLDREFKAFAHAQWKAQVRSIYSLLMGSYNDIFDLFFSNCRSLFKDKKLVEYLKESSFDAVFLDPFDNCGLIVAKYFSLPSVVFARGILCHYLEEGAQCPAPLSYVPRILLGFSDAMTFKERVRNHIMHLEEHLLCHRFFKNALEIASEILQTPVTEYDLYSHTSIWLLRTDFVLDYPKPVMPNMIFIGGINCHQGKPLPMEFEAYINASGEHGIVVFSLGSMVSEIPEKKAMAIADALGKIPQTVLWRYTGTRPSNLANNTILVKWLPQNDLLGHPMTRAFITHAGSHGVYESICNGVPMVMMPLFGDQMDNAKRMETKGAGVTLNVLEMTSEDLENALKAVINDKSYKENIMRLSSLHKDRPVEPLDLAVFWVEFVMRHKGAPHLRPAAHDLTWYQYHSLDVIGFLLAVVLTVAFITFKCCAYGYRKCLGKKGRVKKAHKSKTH
Kind of data set: Steady state kinetics of glucuronidation by recombinant UGT1A9.

Data set [2] concerns the target T2, UGT1A8 (Homo sapiens, UniProt Q9HAW9).
T2 sequence (Q9HAW9 26-530): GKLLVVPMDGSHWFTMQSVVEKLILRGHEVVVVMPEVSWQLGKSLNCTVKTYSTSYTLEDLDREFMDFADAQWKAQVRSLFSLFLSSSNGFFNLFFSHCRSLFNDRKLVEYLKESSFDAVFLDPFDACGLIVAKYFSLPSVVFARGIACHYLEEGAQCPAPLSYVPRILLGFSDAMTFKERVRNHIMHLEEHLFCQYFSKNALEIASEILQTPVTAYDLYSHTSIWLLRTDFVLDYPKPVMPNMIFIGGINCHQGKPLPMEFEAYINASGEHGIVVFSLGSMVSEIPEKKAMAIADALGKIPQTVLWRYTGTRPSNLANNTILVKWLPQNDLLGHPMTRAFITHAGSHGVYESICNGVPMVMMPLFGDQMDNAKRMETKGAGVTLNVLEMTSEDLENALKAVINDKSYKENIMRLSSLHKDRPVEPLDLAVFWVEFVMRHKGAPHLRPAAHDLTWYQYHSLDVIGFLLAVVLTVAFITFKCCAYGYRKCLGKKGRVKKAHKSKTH
Kind of data set: Steady state kinetics of glucuronidation by recombinant UGT1A8.

In data set [3] the target is T3, UGT1A10 (Homo sapiens, UniProt Q9HAW8).
T3 sequence (Q9HAW8 26-530): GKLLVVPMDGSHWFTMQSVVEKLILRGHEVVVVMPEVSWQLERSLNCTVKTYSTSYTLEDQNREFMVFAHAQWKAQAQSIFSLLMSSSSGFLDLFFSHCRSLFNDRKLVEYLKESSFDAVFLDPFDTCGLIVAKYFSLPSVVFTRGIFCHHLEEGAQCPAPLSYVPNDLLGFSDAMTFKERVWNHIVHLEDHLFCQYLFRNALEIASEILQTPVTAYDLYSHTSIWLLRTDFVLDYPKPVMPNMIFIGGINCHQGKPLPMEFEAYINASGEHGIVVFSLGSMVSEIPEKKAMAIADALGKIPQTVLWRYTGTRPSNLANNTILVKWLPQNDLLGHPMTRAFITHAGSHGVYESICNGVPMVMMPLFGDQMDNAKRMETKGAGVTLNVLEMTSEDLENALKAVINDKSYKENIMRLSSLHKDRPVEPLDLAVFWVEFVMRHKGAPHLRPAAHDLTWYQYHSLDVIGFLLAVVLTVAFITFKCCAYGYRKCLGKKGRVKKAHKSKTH
Kind of data set: Steady state kinetics of glucuronidation by recombinant UGT1A10.

For data set [4], the target named is T4, UGT1A1 (Homo sapiens, UniProt P22309).
T4 sequence (P22309 26-533): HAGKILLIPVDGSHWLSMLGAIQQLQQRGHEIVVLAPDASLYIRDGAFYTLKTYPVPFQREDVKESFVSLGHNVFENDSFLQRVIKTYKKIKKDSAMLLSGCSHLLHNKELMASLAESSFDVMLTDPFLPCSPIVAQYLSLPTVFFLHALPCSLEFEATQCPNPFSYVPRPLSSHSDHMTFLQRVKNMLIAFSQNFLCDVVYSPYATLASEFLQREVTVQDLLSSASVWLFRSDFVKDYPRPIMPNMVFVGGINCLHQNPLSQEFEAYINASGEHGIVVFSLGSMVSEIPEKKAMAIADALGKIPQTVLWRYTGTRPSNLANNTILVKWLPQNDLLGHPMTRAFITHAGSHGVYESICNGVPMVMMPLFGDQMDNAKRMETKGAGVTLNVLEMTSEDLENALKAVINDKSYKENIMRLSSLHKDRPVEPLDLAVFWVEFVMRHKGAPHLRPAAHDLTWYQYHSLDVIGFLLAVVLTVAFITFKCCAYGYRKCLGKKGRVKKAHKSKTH
Kind of data set: Steady state kinetics of glucuronidation by recombinant UGT1A1.

Data set [5] addresses T5, UGT2B17 (Homo sapiens, UniProt O75795).
T5 sequence (O75795 24-530): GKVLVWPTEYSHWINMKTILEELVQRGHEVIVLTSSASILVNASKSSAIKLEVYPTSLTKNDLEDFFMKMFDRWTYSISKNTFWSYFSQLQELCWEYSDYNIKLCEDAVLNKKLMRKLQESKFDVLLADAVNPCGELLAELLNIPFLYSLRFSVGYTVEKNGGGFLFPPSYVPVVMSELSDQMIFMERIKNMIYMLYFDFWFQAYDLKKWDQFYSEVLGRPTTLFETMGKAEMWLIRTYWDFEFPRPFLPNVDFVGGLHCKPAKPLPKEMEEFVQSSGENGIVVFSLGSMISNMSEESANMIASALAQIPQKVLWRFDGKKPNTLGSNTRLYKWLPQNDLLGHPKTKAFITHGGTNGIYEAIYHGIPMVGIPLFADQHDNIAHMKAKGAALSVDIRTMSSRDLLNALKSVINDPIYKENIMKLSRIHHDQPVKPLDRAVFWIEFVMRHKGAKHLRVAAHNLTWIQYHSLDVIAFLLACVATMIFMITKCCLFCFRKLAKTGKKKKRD
Kind of data set: Screening of recombinant UGT2B17 for glucuronidation activity. The following applies: 250 μM substrate, 5 μg protein, 60 min, 37 °C. A digest of the protocol: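 UGT1A1, 1A3, 1A4 and 1A6–1A10 were His-tagged and expressed in baculovirus-infected Sf9 cells; UGT2B4, 2B7, 2B15 and 2B17 were commercial membranes run per supplier protocol. 5 μg membrane protein with 250 μM substrate, 2 mM UDP-GlcUA, Tris–HCl pH 7.4, MgCl2, saccharolactone, 2% DMSO; 37 °C, 60 min; no-substrate controls. Products measured by HPLC-UV/vis; β-glucuronidase hydrolysis separated O- from carboxyl glucuronides.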

“And” between values parts separate entries of the source, which are not always exact repeats. Equal entries are not always repeated. Marks after values point to notes of the source that are not given here.

For orientation: Km means the concentration of substrate that gives half-maximal velocity.

As to `COc1ccc(/C=C(/C(=O)O)c2cc(OC)c(OC)c(OC)c2)cc1O` [NI-12a, (E)-3-(3-hydroxy-4-methoxyphenyl)-2-(3,4,5-trimethoxyphenyl)acrylic acid], the NI-12a-COO-gluc formation entry in data set [1] (COO-glucuronide) is recorded as “not produced”; in data set [2] (COO-glucuronide), “not produced”; in data set [3] (COO-glucuronide), “not produced”; in data set [4] (COO-glucuronide), “too low to be assessed”. In addition, the Vmax is 8.3 nm/mg protein/min in data set [1] (NI-12a glucuronidation); 8.3 nmol/mg/min and 8.3 ± 0.52 nmol/mg/min in data set [1] (NI-12a-O-gluc formation). In data set [1] (NI-12a glucuronidation), the “catalytic efficiency, ratio Vmax/Km” value is 35 µL/min/mg. In addition, the kinetic model result is “Michaelis–Menten and M–M” in data set [1] (NI-12a-O-gluc formation); “uncompetitive substrate inhibition and USI” in data set [2] (NI-12a-O-gluc formation); “Michaelis–Menten and M–M” in data set [3] (NI-12a-O-gluc formation). For the same compound, in data set [2] (NI-12a-O-gluc formation, USI model), the Ks is 950 ± 449 µM. In data set [4] (O-glucuronide), the NI-12a-O-gluc formation result is given as “not produced”.
`COc1cc(/C=C/c2cc([N+](=O)[O-])c(O)c([N+](=O)[O-])c2)cc(OC)c1` [DNR-1, (E)-4-(3,5-dimethoxystyryl)-2,6-dinitrophenol]: the “glucuronidation activity (glucuronide formed)” value in data set [5] is listed as “No activity”.
As to `COc1ccc(C=Cc2cc(OC)cc(OC)c2/C=N/O)cc1` [NI-ST-05, (E)-2,4-dimethoxy-6-(4-methoxystyryl)benzaldehyde oxime], the kinetic model entry in data set [1] (NI-ST-05–N–O-gluc formation) is listed as “did not fit any of the kinetic models tested”; in data set [3] (NI-ST-05–N–O-gluc formation), “Hill”; in data set [4] (NI-ST-05–N–O-gluc formation, estimated based on an incomplete data set) it was “M–M ^b”. Besides, in data set [1] (human, pH 7.4), the Km at 60 min is less than 5 µM. Also, the “NI-ST-05–N–O-gluc formation” value in data set [2] (N–O-glucuronide) is listed as “not produced”. Moreover, the Vmax is 0.65 nm/mg protein/min in data set [3] (C=N–O-glucuronidation of NI-ST-05); 0.65 ± 0.017 nmol/mg/min in data set [3] (NI-ST-05–N–O-gluc formation); 0.21 ± 0.02 ^b nmol/mg/min in data set [4] (NI-ST-05–N–O-gluc formation, estimated based on an incomplete data set, assuming M–M kinetics). Moreover, in data set [3] (NI-ST-05–N–O-gluc formation), the “n (Hill coefficient)” value stood at 3.4. The “glucuronidation activity (glucuronide formed)” value in data set [5] was “inactive”.
